ABCB6 inh 2 – ABCB6 transporter inhibitors, primary screen, K562-ABCB6 cells, flow cytometry, MLPCN library. ATP-binding cassette sub-family B member 6 (Homo sapiens), Q9NP58. K562-ABCB6 porphyrin accumulation, 1 h; active compounds read low. fluorescence ratio to DMSO, % at 10 µM. 360,000 tested, 0.19% active. AID 602162, 2011;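 active = fluorescence ratio to DMSO below 75%, the collection mean minus 3 SD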;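 note: signal is porphyrin accumulated inside mitochondria; 100% equals median channel fluorescence of DMSO control wells; lower ratio means ABCB6 inhibition with less porphyrin fluorescence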
AHR act – AHR activators, primary screen, cell-based, luminescence, luciferase reporter, human. AHR-responsive luciferase reporter cells. activation, % at 5 µM. 320,000 tested, 2.5% active; in the data active = activation above about 47%;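 note: 0% = vehicle wells and 100% = reference agonist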
Target sequence (P35869 whole entry, looked up): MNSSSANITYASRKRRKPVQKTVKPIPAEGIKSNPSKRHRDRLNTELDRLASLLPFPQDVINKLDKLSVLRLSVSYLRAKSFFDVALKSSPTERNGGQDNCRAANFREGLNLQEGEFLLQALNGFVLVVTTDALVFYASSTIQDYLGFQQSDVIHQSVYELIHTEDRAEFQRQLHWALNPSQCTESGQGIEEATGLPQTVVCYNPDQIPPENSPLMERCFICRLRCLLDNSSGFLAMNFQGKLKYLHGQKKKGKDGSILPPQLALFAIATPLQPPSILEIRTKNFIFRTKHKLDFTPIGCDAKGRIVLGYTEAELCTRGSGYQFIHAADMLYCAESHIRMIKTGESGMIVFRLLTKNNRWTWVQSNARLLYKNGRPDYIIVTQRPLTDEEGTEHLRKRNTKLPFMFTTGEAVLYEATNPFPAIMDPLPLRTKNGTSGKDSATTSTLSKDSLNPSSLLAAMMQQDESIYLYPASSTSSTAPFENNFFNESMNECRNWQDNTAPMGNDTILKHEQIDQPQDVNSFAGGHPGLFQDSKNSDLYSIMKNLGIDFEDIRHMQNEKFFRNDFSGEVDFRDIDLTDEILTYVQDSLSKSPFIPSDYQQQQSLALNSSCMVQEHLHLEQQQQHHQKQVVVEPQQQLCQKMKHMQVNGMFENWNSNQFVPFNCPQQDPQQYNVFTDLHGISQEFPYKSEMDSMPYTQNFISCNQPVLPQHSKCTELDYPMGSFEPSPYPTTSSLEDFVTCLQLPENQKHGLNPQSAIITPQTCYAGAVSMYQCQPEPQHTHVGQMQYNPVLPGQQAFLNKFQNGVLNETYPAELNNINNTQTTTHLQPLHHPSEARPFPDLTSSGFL
FXN GAA850 act – FXN promoter activators, primary screen, cell-based, luciferase luminescence, HEK293 lucGAA850. HEK293 lucGAA850 FXN promoter luciferase reporter, 24 h; percent of 10 µM SAHA response. 360,000 tested, 0.56% active. AID 540364, 2011. activation, % at 6 µM;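 active = activation above the average of all compounds screened plus 3 SD, cutoff fixed separately per campaign, cut at about 7.5% in these data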;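 note: 0% = DMSO wells and 100% = 10 µM SAHA wells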
STAT3 activator – IL-6 driven STAT3 reporter potentiators, primary screen, U3A cells, luciferase, luminescence, MLSCN library; IL-6 STAT3-luciferase reporter; 100% = signal with IL-6 EC80 alone; 190,000 tested, 0.91% active; activation (% of control), % at 5.6 µM; AID 871, 2007;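 active = activation above the screen-wide mean of compound activation plus 3 SD, cut at about 130% in these data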;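 note: 0% = background luminescence of wells with medium and substrate only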
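Material: STAT3-luciferase reporter U3A cells. Controls: IL-6-treated wells, 100% activation. Read-out: % activation versus median of IL-6-stimulated wells. Probe or stimulus: IL-6 stimulus at 33 ng/mL final. Timing: compound 1 h, then IL-6 6 h at 37 °C. Signal: reporter luminescence signal.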
ABCB6 inh CP1 – ABCB6 transporter inhibitors, confirmation, K562-ABCB6 cells, flow cytometry, cherry pick 1 | 700 tested, under 10 active | K562-ABCB6 porphyrin accumulation, 1 h; active compounds read low | shares compounds with ABCB6 inh 2 | ratio response (% of DMSO), % at 10 µM;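 active = repeat-averaged ratio response below 75% of DMSO, the collection mean minus 3 SD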;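 note: median porphyrin fluorescence at 575 nm with 488 nm excitation from mitochondria; lower ratio means less porphyrin signal so ABCB6 inhibition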
* marks the source's active call; other numbers are inactive results. The list is not random: actives were taken first. Their share in the collection is about 3.3%.

Screening C[C@@H]1CC(=O)[C@H]2CC(CO)=CCC[C@@H]2[C@@]1(C)CC/C(=C/CO)CO returned ABCB6 inh 2 95, AHR act -1 and FXN GAA850 act 1.
CCOc1ccc(NC(=NCc2ccc3c(c2)OCO3)SC2CC(=O)N(c3ccc(C(=O)O)cc3)C2=O)cc1 (stereo not drawn) was read as ABCB6 inh 2 101, AHR act -2, FXN GAA850 act 2 and STAT3 activator 96.
CC(C)C[C@H](NC(=O)Nc1ccccc1F)C(=O)O was read as ABCB6 inh 2 45*, AHR act 1, FXN GAA850 act -3, STAT3 activator 94 and ABCB6 inh CP1 98.
Screening Cc1ccc(S(=O)(=O)NC(=O)C2(C)CCN2C(=O)Cc2ccc(-c3ccccc3)cc2)cc1 (stereo not drawn) returned ABCB6 inh 2 97, FXN GAA850 act 1 and ABCB6 inh CP1 102.
O=C(c1ccccc1)C(C(=O)N1CCc2ccccc2C1)n1ccccc1=O (stereo not drawn) was read as ABCB6 inh 2 73*, AHR act 1, FXN GAA850 act -2, STAT3 activator 102 and ABCB6 inh CP1 98.
`O=C(Cc1cccs1)N1CCC(c2nc3c(nnn3Cc3ccccc3)c(=O)[nH]2)CC1` gave ABCB6 inh 2 99, AHR act -4, FXN GAA850 act 0, STAT3 activator 99 and ABCB6 inh CP1 101.
COc1cc(NC(=O)COC(=O)CCCC2=NS(=O)(=O)c3ccccc3N2)cc(OC)c1 was read as ABCB6 inh 2 97, AHR act 2, FXN GAA850 act -1 and ABCB6 inh CP1 100.
For CC(C)(C)c1ccc(CC(=O)N2CCC2(C)C(=O)NS(=O)(=O)c2ccccc2C(F)(F)F)cc1 (stereo not drawn) the results were ABCB6 inh 2 86, FXN GAA850 act 0 and ABCB6 inh CP1 100.
For CSc1ccc(CN2C(=O)C(F)(F)Oc3c(C(C)=O)cccc32)cc1 the results were ABCB6 inh 2 74*, FXN GAA850 act -1 and ABCB6 inh CP1 101.
Screening C=CCn1c(=N)n(CC(=O)O)c2ccccc21 returned ABCB6 inh 2 97, AHR act 1, FXN GAA850 act -1 and STAT3 activator 106.
Screening CNC(=O)c1c(Cl)cnn1-c1ccc(C)cc1 returned ABCB6 inh 2 89, AHR act 24, FXN GAA850 act 5 and STAT3 activator 102.
For Fc1cccc(NC(=S)N2CCc3ccccc32)c1 the results were ABCB6 inh 2 97 and FXN GAA850 act 4.
Cn1ccc2c(N3CCOCC3)cc3c(c21)C1CCC3C1 (stereo not drawn) was read as ABCB6 inh 2 86.
Screening COc1ccc(NC(=S)Nc2cc(C)cc(C)n2)cc1OC returned ABCB6 inh 2 94, AHR act 11, FXN GAA850 act 1 and STAT3 activator 94.
`COc1cccc(CN2C(=NC(=O)C3CCCO3)SC3CS(=O)(=O)CC32)c1` (stereo not drawn) gave ABCB6 inh 2 88 and FXN GAA850 act 2.
Screening CC1(C(=O)NS(=O)(=O)c2ccc(F)cc2F)CCN1C(=O)CCc1ccc(Cl)cc1Cl (stereo not drawn) returned ABCB6 inh 2 101, FXN GAA850 act 1 and ABCB6 inh CP1 100.
Screening O=C(COc1cc(F)ccc1[N+](=O)[O-])Nc1ccc2c(c1)OCO2 returned ABCB6 inh 2 94, AHR act -4 and FXN GAA850 act 5.
`Cc1ccc(CC2CC(=O)N(CCc3ccc4c(c3)OCO4)C2=O)cc1` (stereo not drawn) gave ABCB6 inh 2 74*, AHR act 3, FXN GAA850 act 0, STAT3 activator 102 and ABCB6 inh CP1 98.
For O=C(O)c1cccc(S(=O)(=O)N2CCCC(c3nc4c(nnn4Cc4ccccc4Cl)c(=O)[nH]3)C2)c1 (stereo not drawn) the results were ABCB6 inh 2 98, AHR act -2 and FXN GAA850 act 1.
COc1ccc(-c2cc3cc4c(cc3cn2)OCO4)cc1 was read as ABCB6 inh 2 98, AHR act 39 and FXN GAA850 act 1.
Screening Cc1ccc[n+](CC(=O)Nc2nc3ccccc3s2)c1 returned ABCB6 inh 2 99, AHR act 3, FXN GAA850 act 0 and STAT3 activator 115.
CCc1ncc(CN2CCC(C(=O)Nc3ccc(-n4nc(C)cc4C)cc3)CC2)cn1 was read as ABCB6 inh 2 103, AHR act -3 and FXN GAA850 act 0.
Cc1cscc1NC(=O)/C=C/C(=O)O was read as ABCB6 inh 2 100, AHR act 10 and FXN GAA850 act 2.
`CC(=O)Nc1ccc(NC(=O)CSc2nnc3ccc(-c4cccnc4)nn23)cc1` gave ABCB6 inh 2 100, AHR act 12 and FXN GAA850 act 1.
CCC(CO)Oc1cc(NCc2ccccn2)c2ncn(C(C)C)c2c1 (stereo not drawn) was read as ABCB6 inh 2 97, AHR act 5 and FXN GAA850 act 0.
O=C(c1ccccc1)N1CCC(c2nc3c(nnn3Cc3ccccc3Cl)c(=O)[nH]2)CC1 was read as ABCB6 inh 2 98, AHR act 2, FXN GAA850 act 0, STAT3 activator 98 and ABCB6 inh CP1 102.
CC(=O)c1cccc(NC(=O)c2ccc3c(Cl)c4c(nc3c2)CCCC4)c1 was read as ABCB6 inh 2 73*, AHR act -1, FXN GAA850 act 1, STAT3 activator 91 and ABCB6 inh CP1 102.
CCOc1c(CNCCCSc2nc(C)cc(C)n2)cccc1OC was read as ABCB6 inh 2 102, AHR act 0 and FXN GAA850 act -3.
`Cc1cc(Br)cc2cn[nH]c12` gave ABCB6 inh 2 98, AHR act 2, FXN GAA850 act 0 and STAT3 activator 100.
O=C(COC(=O)c1ncc(Cl)c(Cl)c1Cl)c1ccc(Cl)s1 was read as ABCB6 inh 2 72*, AHR act 1, FXN GAA850 act -2, STAT3 activator 103 and ABCB6 inh CP1 98.
CC(C(=O)NCC1(c2ccccc2)CCCC1)N1CCOCC1 (stereo not drawn) was read as ABCB6 inh 2 60*, AHR act 1, FXN GAA850 act -2, STAT3 activator 103 and ABCB6 inh CP1 102.
